Measured values from ChEMBL document CHEMBL4118253, “Expedient synthesis and biological evaluation of alkenyl acyclic nucleoside phosphonate prodrugs” (Bioorg Med Chem, 2018).

Assays:
[1] = Cytotoxicity against MDCK cells assessed as alteration of cell morphology by microscopic analysis; format: cell-based, Canis lupus familiaris; conditions: dog
[2] = Cytotoxicity against HEL cells assessed as alteration of cell morphology by microscopic analysis; format: cell-based; conditions: human
Outline: (§1)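 The value is the minimal cytotoxic concentration (MCC), the lowest concentration that causes a microscopically visible change in cell morphology. It was read in the same HEL or Vero cell cultures used for the antiviral tests.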

[3] = Cytotoxicity against African green monkey Vero cells assessed as alteration of cell morphology by microscopic analysis; format: cell-based; conditions: chlorocebus sabaeus; outline: as §1
Human alphaherpesvirus 2 = assay: Antiviral activity against Herpes simplex virus 2 G infected in HEL cells assessed as inhibition of virus-induced cytopathicity; format: functional, organism-based; conditions: Human alphaherpesvirus 2, strain G
Vaccinia virus = assay: Antiviral activity against Vaccinia virus infected in HEL cells assessed as inhibition of virus-induced cytopathicity; format: functional, organism-based; conditions: Orthopoxvirus vaccinia
[4] = Cytotoxicity against human HeLa cells assessed as alteration of cell morphology by microscopic analysis; format: cell-based
Influenza A virus [5] = assay: Antiviral activity against Influenza A virus H1N1 infected in MDCK cells assessed as inhibition of virus-induced cytopathicity by MTS assay; format: functional, organism-based
[6] = tested on: Vesicular stomatitis virus; assay: Antiviral activity against Vesicular stomatitis virus infected in human HeLa cells assessed as inhibition of virus-induced cytopathicity; format: functional, organism-based
Human respirovirus 3 = assay: Antiviral activity against Parainfluenza virus 3 infected in human HeLa cells assessed as inhibition of virus-induced cytopathicity; format: functional, organism-based; conditions: Human respirovirus 3, HeLa
Human betaherpesvirus 5 [7] = assay: Antiviral activity against Human cytomegalovirus Davis infected in HEL cells assessed as inhibition of virus-induced cytopathicity; format: functional, organism-based; conditions: Human betaherpesvirus 5, Davis
Punta Toro virus = assay: Antiviral activity against Punta Toro virus infected in African green monkey Vero cells assessed as inhibition of virus-induced cytopathicity; format: functional, organism-based
[8] = tested on: Respiratory syncytial virus; assay: Antiviral activity against Respiratory syncytial virus infected in human HeLa cells assessed as inhibition of virus-induced cytopathicity; format: functional, organism-based
Influenza B virus [9] = assay: Antiviral activity against Influenza B virus infected in MDCK cells assessed as inhibition of virus-induced visual cytopathicity; format: functional, organism-based
Human alphaherpesvirus 1 [10] = assay: Antiviral activity against acyclovir-resistant thymidine kinase deficient Herpes simplex virus 1 KOS infected in HEL cells assessed as inhibition of virus-induced cytopathicity; format: functional, organism-based; conditions: Human alphaherpesvirus 1, KOS
[11] = tested on: Mammalian orthoreovirus 1; assay: Antiviral activity against Reovirus-1 infected in human HeLa cells assessed as inhibition of virus-induced cytopathicity; format: functional, organism-based; conditions: Mammalian orthoreovirus 1, HeLa
Human betaherpesvirus 5 [12] = assay: Antiviral activity against Human cytomegalovirus AD169 infected in HEL cells assessed as inhibition of virus-induced cytopathicity; format: functional, organism-based; conditions: Human betaherpesvirus 5, AD169, HEL
Influenza A virus [13] = assay: Antiviral activity against Influenza A virus H1N1 infected in MDCK cells assessed as inhibition of virus-induced visual cytopathicity; format: functional, organism-based
Influenza B virus [14] = assay: Antiviral activity against Influenza B virus infected in MDCK cells assessed as inhibition of virus-induced cytopathicity by MTS assay; format: functional, organism-based
Sindbis virus = assay: Antiviral activity against Sindbis Virus infected in African green monkey Vero cells assessed as inhibition of virus-induced cytopathicity; format: functional, organism-based
Influenza A virus H3N2 [15] = assay: Antiviral activity against Influenza A virus H3N2 infected in MDCK cells assessed as inhibition of virus-induced cytopathicity by MTS assay; format: functional, organism-based
Human alphaherpesvirus 1 [16] = assay: Antiviral activity against Herpes simplex virus 1 KOS infected in HEL cells assessed as inhibition of virus-induced cytopathicity; format: functional, organism-based; conditions: Human alphaherpesvirus 1, KOS
Human alphaherpesvirus 3 [17] = assay: Antiviral activity against thymidine kinase deficient Varicella-Zoster virus infected in HEL cells assessed as reduction in virus plaque formation; format: functional, organism-based; conditions: Human alphaherpesvirus 3, HEL
Human alphaherpesvirus 3 [18] = assay: Antiviral activity against thymidine kinase expressing Varicella-Zoster virus infected in HEL cells assessed as reduction in virus plaque formation; format: functional, organism-based; conditions: Human alphaherpesvirus 3, HEL
Human coronavirus 229E = assay: Antiviral activity against Human coronavirus 229E infected in HEL cells assessed as inhibition of virus-induced cytopathicity; format: functional, organism-based
Coxsackievirus B4 = assay: Antiviral activity against Coxsackie virus B4 infected in African green monkey Vero cells assessed as inhibition of virus-induced cytopathicity; format: functional, organism-based; conditions: Enterovirus B
Influenza A virus H3N2 [19] = assay: Antiviral activity against Influenza A virus H3N2 infected in MDCK cells assessed as inhibition of virus-induced visual cytopathicity; format: functional, organism-based
Human adenovirus 2 = assay: Antiviral activity against Adenovirus 2 infected in HEL cells assessed as inhibition of virus-induced cytopathicity; format: functional, organism-based; conditions: Human mastadenovirus C
Yellow fever virus = assay: Antiviral activity against Yellow fever virus infected in African green monkey Vero cells assessed as inhibition of virus-induced cytopathicity; format: functional, organism-based

| SMILES | MCC [1] | MCC [2] | MCC [3] | EC50 (Vaccinia virus) | MCC [4] | EC50 (Influenza A virus [5]) | EC50 (Human respirovirus 3) | EC50 (Human betaherpesvirus 5 [7]) | EC50 (Punta Toro virus) | EC50 [8] | EC50 (Influenza B virus [9]) | EC50 (Human alphaherpesvirus 1 [10]) | EC50 [11] | EC50 (Influenza A virus [13]) | EC50 (Influenza B virus [14]) | EC50 (Sindbis virus) | EC50 (Influenza A virus H3N2 [15]) | EC50 (Coxsackievirus B4) | EC50 (Influenza A virus H3N2 [19]) | EC50 (Human adenovirus 2) | also measured |
| --- | --- | --- | --- | --- | --- | --- | --- | --- | --- | --- | --- | --- | --- | --- | --- | --- | --- | --- | --- | --- | --- |
| C/C(=C\CP(=O)(N[C@@H](C)C(=O)OCc1ccccc1)Oc1cccc2ccccc12)Cn1cc(C)c(=O)[nH]c1=O (stereo partly specified) | > 100 µM | > 100 µM | > 100 µM | > 100 µM | > 100 µM | > 100 µM | > 100 µM | > 100 µM | > 100 µM | > 100 µM | > 100 µM | > 100 µM | > 100 µM | > 100 µM | > 100 µM | > 100 µM | > 100 µM | > 100 µM | > 100 µM | > 100 µM | EC50 (Human alphaherpesvirus 2): > 100 µM; EC50 [6]: > 100 µM; EC50 (Human betaherpesvirus 5 [12]): > 100 µM; EC50 (Human alphaherpesvirus 1 [16]): > 100 µM; EC50 (Human alphaherpesvirus 3 [17]): 55.3 µM; EC50 (Human alphaherpesvirus 3 [18]): 34.2 µM; EC50 (Human coronavirus 229E): > 100 µM; EC50 (Yellow fever virus): > 100 µM |
| C/C(=C\CP(=O)(N[C@@H](C)C(=O)OC(C)C)Oc1cccc2ccccc12)Cn1cc(C)c(=O)[nH]c1=O (stereo partly specified) | > 100 µM | > 100 µM | ≥ 20 µM | > 100 µM | ≥ 20 µM | > 100 µM | > 100 µM | > 100 µM | > 100 µM | > 100 µM | > 100 µM | > 100 µM | > 100 µM | > 100 µM | > 100 µM | > 100 µM | > 100 µM | > 100 µM | > 100 µM | > 100 µM | EC50 (Human alphaherpesvirus 2): > 100 µM; EC50 [6]: > 100 µM; EC50 (Human betaherpesvirus 5 [12]): > 100 µM; EC50 (Human alphaherpesvirus 1 [16]): > 100 µM; EC50 (Human alphaherpesvirus 3 [17]): > 100 µM; EC50 (Human coronavirus 229E): > 100 µM; EC50 (Yellow fever virus): > 100 µM |
| C/C(=C/CP(=O)(N[C@@H](C)C(=O)OC(C)C)Oc1cccc2c1CCCC2)Cn1cc(C)c(=O)[nH]c1=O (stereo partly specified) | 100 µM | 100 µM | > 100 µM | > 100 µM | > 100 µM | > 100 µM | > 100 µM | > 20 µM | 45 µM | > 100 µM | > 100 µM | > 100 µM | > 100 µM | > 100 µM | > 100 µM | 45 µM | > 100 µM | 58 µM | > 100 µM | > 100 µM | EC50 (Human alphaherpesvirus 2): > 100 µM; EC50 [6]: > 100 µM; EC50 (Human alphaherpesvirus 1 [16]): > 100 µM; EC50 (Human alphaherpesvirus 3 [17]): > 20 µM; EC50 (Human alphaherpesvirus 3 [18]): > 20 µM; EC50 (Human coronavirus 229E): > 100 µM; EC50 (Yellow fever virus): 58 µM |
| C/C(=C/CP(=O)(N[C@@H](C)C(=O)OCc1ccccc1)Oc1cccc2c1CCCC2)Cn1cc(C)c(=O)[nH]c1=O (stereo partly specified) | > 100 µM | > 100 µM | ≥ 20 µM | > 100 µM | ≥ 20 µM | > 100 µM | > 100 µM | 76.5 µM | > 100 µM | > 100 µM | > 100 µM | > 100 µM | > 100 µM | > 100 µM | > 100 µM | > 100 µM | > 100 µM | > 100 µM | > 100 µM | > 100 µM | EC50 (Human alphaherpesvirus 2): > 100 µM; EC50 [6]: > 100 µM; EC50 (Human alphaherpesvirus 1 [16]): > 100 µM; EC50 (Human alphaherpesvirus 3 [17]): 65.1 µM; EC50 (Human alphaherpesvirus 3 [18]): 17 µM; EC50 (Human coronavirus 229E): > 100 µM; EC50 (Yellow fever virus): > 100 µM |
| Nc1nc2c(ncn2COCCO)c(=O)[nH]1 [ACYCLOVIR] | – | 250 to 440 µM | – | > 250 µM | – | – | – | – | – | – | – | 126 µM | – | – | – | – | – | – | – | – | – |
| Cc1cn([C@H]2C[C@H](F)[C@@H](CO)O2)c(=O)[nH]c1=O [ALOVUDINE] | – | > 250 µM | – | – | – | – | – | – | – | – | – | – | – | – | – | – | – | – | – | 1.2 µM | – |
| NC12CC3CC(CC(C3)C1)C2 [AMANTADINE] | > 100 µM | – | – | – | – | 1.4 µM | – | – | – | – | > 100 µM | – | – | 1.8 µM | > 100 µM | – | 1.6 µM | – | 2 µM | – | – |
| O=c1[nH]c(=O)n([C@H]2C[C@H](O)[C@@H](CO)O2)cc1/C=C/Br [BRIVUDINE] | – | 250 to 300 µM | – | 19 µM | – | – | – | – | – | – | – | – | – | – | – | – | – | – | – | – | EC50 (Human alphaherpesvirus 3 [17]): 0.57 µM |
| Nc1ccn(C[C@@H](CO)OCP(=O)(O)O)c(=O)n1 [CIDOFOVIR] | – | > 250 µM | – | 37 µM | – | – | – | – | – | – | – | – | – | – | – | – | – | – | – | 22 µM | EC50 (Human betaherpesvirus 5 [12]): 1.24 µM |
| Nc1nc2c(ncn2COC(CO)CO)c(=O)[nH]1 [GANCICLOVIR] | – | > 100 µM | – | > 100 µM | – | – | – | 2.29 µM | – | – | – | – | – | – | – | – | – | – | – | – | EC50 (Human betaherpesvirus 5 [12]): 11.4 µM |
| COc1c(C)c2c(c(O)c1C/C=C(\C)CCC(=O)O)C(=O)OC2 [MYCOPHENOLIC ACID] | – | – | > 100 µM | – | – | – | 0.4 µM | – | 6.1 µM | – | – | – | 6.8 µM | – | – | – | – | > 100 µM | – | – | – |
| CCOC(=O)C1=C[C@@H](OC(CC)CC)[C@H](NC(C)=O)[C@@H](N)C1 [OSELTAMIVIR] | > 100 µM | – | – | – | – | 0.2 µM | – | – | – | – | 2.9 µM | – | – | 1.5 µM | – | – | > 100 µM | – | > 100 µM | – | – |
| NC(=O)c1ncn([C@@H]2O[C@H](CO)[C@@H](O)[C@H]2O)n1 [RIBAVIRIN] | > 100 µM | – | > 250 µM | – | > 250 µM | – | 95 µM | – | – | 25 µM | – | – | > 250 µM | – | – | > 250 µM | – | > 250 µM | – | – | EC50 (Yellow fever virus): > 250 µM |
| CC(N)C12CC3CC(CC(C3)C1)C2 (stereo unspecified) [RIMANTADINE] | > 200 µM | – | – | – | – | > 200 µM | – | – | – | – | > 200 µM | – | – | > 200 µM | > 200 µM | – | 0.7 µM | – | 0.4 µM | – | – |
| Nc1ccn([C@H]2CC[C@@H](CO)O2)c(=O)n1 [ZALCITABINE] | – | > 250 µM | – | – | – | – | – | – | – | – | – | – | – | – | – | – | – | – | – | 10 µM | – |
